Results: ChEMBL document CHEMBL4138211, “Regio- and stereoselective synthesis of dispirooxindole-pyrrolocarbazole hybrids via 1,3-dipolar cycloaddition reactions: Cytotoxic activity and SAR studies” (Eur J Med Chem, 2018)
Calls of active or inactive are those of the source. The calls are words filed in the database; no cut-off is given here.

Legend:
A549 [1] = experiment: Induction of apoptosis in human A549 cells assessed as nuclear fragmentation after 24 hrs by DAPI staining-based fluorescence microscopic analysis; type: functional, cell-based
In short: (§1)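 Cells plated on glass coverslips and treated for 24 h, then fixed. Permeabilised with 0.2% Triton X-100 for 10 min at room temperature. DAPI applied for 3 min under a coverslip. Nuclei inspected by fluorescence microscopy for condensed chromatin and fragmentation, against untreated cells.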

MCF7 [2] = experiment: Induction of apoptosis in human MCF7 cells assessed as necrotic cells at 20 uM after 6 hrs by Annexin V-FITC/propidium iodide staining based flow cytometry (reference value: 0.0%); type: functional
In short: (§2)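 Cells at 1×10⁵/mL exposed to 5, 10 or 20 μM (printed as μM/ml) for 6 h, with an untreated control. Harvested, PBS-washed and trypsinised, then spun at 200×g for 10 min. Stained with annexin V-FITC/propidium iodide for 10-15 min at 25 °C. Quadrant analysis gives live, early apoptotic, late apoptotic and necrotic fractions.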

A549 [3] = experiment: Induction of apoptosis in human A549 cells assessed as viable cells at 10 uM after 6 hrs by Annexin V-FITC/propidium iodide staining based flow cytometry (reference value: 99.23%); type: functional; conditions: A549, 6 h, read-out: Activity; in short: as §2
A549 [4] = experiment: Induction of apoptosis in human A549 cells assessed as cell shrinkage after 24 hrs by brightfield inverted light microscopic analysis; type: functional, cell-based
A549 [5] = experiment: Induction of apoptosis in human A549 cells assessed as early apoptotic cells at 10 uM after 6 hrs by Annexin V-FITC/propidium iodide staining based flow cytometry (reference value: 0.77%); type: functional; in short: as §2
A549 [6] = experiment: Induction of apoptosis in human A549 cells assessed as viable cells at 20 uM after 6 hrs by Annexin V-FITC/propidium iodide staining based flow cytometry (reference value: 99.23%); type: functional; conditions: A549, 6 h, read-out: Activity; in short: as §2
MCF7 [7] = experiment: Induction of apoptosis in human MCF7 cells assessed as viable cells at 20 uM after 6 hrs by Annexin V-FITC/propidium iodide staining based flow cytometry (reference value: 99.12%); type: functional; conditions: MCF7, 6 h, read-out: Activity; in short: as §2
A549 [8] = experiment: Induction of apoptosis in human A549 cells assessed as early apoptotic cells at 5 uM after 6 hrs by Annexin V-FITC/propidium iodide staining based flow cytometry (reference value: 0.77%); type: functional; in short: as §2
A549 [9] = experiment: Induction of apoptosis in human A549 cells assessed as early apoptotic cells at 20 uM after 6 hrs by Annexin V-FITC/propidium iodide staining based flow cytometry (reference value: 0.77%); type: functional; in short: as §2
MCF7 [10] = experiment: Induction of apoptosis in human MCF7 cells assessed as early apoptotic cells at 10 uM after 6 hrs by Annexin V-FITC/propidium iodide staining based flow cytometry (reference value: 0.88%); type: functional; in short: as §2
MCF7 [11] = experiment: Induction of apoptosis in human MCF7 cells assessed as viable cells at 5 uM after 6 hrs by Annexin V-FITC/propidium iodide staining based flow cytometry (reference value: 99.12%); type: functional; conditions: MCF7, 6 h, read-out: Activity; in short: as §2
MCF7 [12] = experiment: Induction of apoptosis in human MCF7 cells assessed as viable cells at 10 uM after 6 hrs by Annexin V-FITC/propidium iodide staining based flow cytometry (reference value: 99.12%); type: functional; conditions: MCF7, 6 h, read-out: Activity; in short: as §2
A549 [13] = experiment: Induction of apoptosis in human A549 cells assessed as necrotic cells at 20 uM after 6 hrs by Annexin V-FITC/propidium iodide staining based flow cytometry (reference value: 0.0%); type: functional; in short: as §2
A549 [14] = experiment: Induction of apoptosis in human A549 cells assessed as late apoptotic cells at 20 uM after 6 hrs by Annexin V-FITC/propidium iodide staining based flow cytometry (reference value: 0.0%); type: functional; in short: as §2
MCF7 [15] = experiment: Induction of apoptosis in human MCF7 cells by acridine orange/ethidium bromide staining-based fluorescence microscopic analysis; type: functional, cell-based
In short: (§3)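 Treated cells collected and washed in PBS (pH 7.2). Stained with a 1:1 AO/EtBr mixture (each dye […] in water) and held 2 min. Washed twice in PBS and viewed by fluorescence microscopy at 400× with 480 nm excitation. Green intact-membrane cells distinguished from orange/red membrane-damaged cells.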

MCF7 [16] = experiment: Induction of apoptosis in human MCF7 cells assessed as damaged cell membranes by acridine orange/ethidium bromide staining-based fluorescence microscopic analysis; type: functional; in short: as §3
MCF7 [17] = experiment: Antiproliferative activity against human MCF7 cells after 48 hrs by MTT assay; type: functional, cell-based
In short: (§4)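 Cells grown 1×10⁴/well for 48 h to about 75% confluence. Medium then replaced with fresh medium containing serially diluted compounds, followed by a further 48 h. MTT added for 4 h at 37 °C and formazan dissolved in DMSO for 10 min. OD read at 620 nm. IC50 taken from the viability–concentration survival curve. Three independent experiments, each in triplicate.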

A549 [18] = experiment: Induction of apoptosis in human A549 cells assessed as necrotic cells at 10 uM after 6 hrs by Annexin V-FITC/propidium iodide staining based flow cytometry (reference value: 0.0%); type: functional; in short: as §2
MCF7 [19] = experiment: Induction of apoptosis in human MCF7 cells assessed as necrotic cells at 10 uM after 6 hrs by Annexin V-FITC/propidium iodide staining based flow cytometry (reference value: 0.0%); type: functional; in short: as §2
MCF7 [20] = experiment: Induction of apoptosis in human MCF7 cells assessed as nuclear condensation by acridine orange/ethidium bromide staining-based fluorescence microscopic analysis; type: functional, cell-based; in short: as §3
A549 [21] = experiment: Induction of apoptosis in human A549 cells assessed as viable cells at 5 uM after 6 hrs by Annexin V-FITC/propidium iodide staining based flow cytometry (reference value: 99.23%); type: functional; conditions: A549, 6 h, read-out: Activity; in short: as §2
MCF7 [22] = experiment: Induction of apoptosis in human MCF7 cells assessed as late apoptotic cells at 20 uM after 6 hrs by Annexin V-FITC/propidium iodide staining based flow cytometry (reference value: 0.0%); type: functional; in short: as §2
MCF7 [23] = experiment: Induction of apoptosis in human MCF7 cells assessed as necrotic cells at 5 uM after 6 hrs by Annexin V-FITC/propidium iodide staining based flow cytometry (reference value: 0.0%); type: functional; in short: as §2
A549 [24] = experiment: Induction of apoptosis in human A549 cells assessed as necrotic cells at 5 uM after 6 hrs by Annexin V-FITC/propidium iodide staining based flow cytometry (reference value: 0.0%); type: functional; in short: as §2
MCF7 [25] = experiment: Induction of apoptosis in human MCF7 cells assessed as nuclear fragmentation after 24 hrs by DAPI staining-based fluorescence microscopic analysis; type: functional, cell-based; in short: as §1
MCF7 [26] = experiment: Induction of apoptosis in human MCF7 cells assessed as membrane blebbing after 24 hrs by brightfield inverted light microscopic analysis; type: functional, cell-based
MCF7 [27] = experiment: Induction of apoptosis in human MCF7 cells assessed as increase in late apoptotic cells after 6 hrs by Annexin V-FITC/propidium iodide staining based flow cytometry; type: functional, cell-based; in short: as §2
MCF7 [28] = experiment: Induction of apoptosis in human MCF7 cells assessed as formation of floating cells after 24 hrs by brightfield inverted light microscopic analysis; type: functional, cell-based
A549 [29] = experiment: Induction of apoptosis in human A549 cells assessed as increase in late apoptotic cells after 6 hrs by Annexin V-FITC/propidium iodide staining based flow cytometry; type: functional, cell-based; in short: as §2
A549 [30] = experiment: Induction of apoptosis in human A549 cells assessed as late apoptotic cells at 5 uM after 6 hrs by Annexin V-FITC/propidium iodide staining based flow cytometry (reference value: 0.0%); type: functional; in short: as §2
A549 [31] = experiment: Induction of apoptosis in human A549 cells assessed as late apoptotic cells at 10 uM after 6 hrs by Annexin V-FITC/propidium iodide staining based flow cytometry (reference value: 0.0%); type: functional; in short: as §2
A549 [32] = experiment: Induction of apoptosis in human A549 cells assessed as membrane blebbing after 24 hrs by brightfield inverted light microscopic analysis; type: functional, cell-based
A549 [33] = experiment: Induction of apoptosis in human A549 cells assessed as formation of floating cells after 24 hrs by brightfield inverted light microscopic analysis; type: functional, cell-based
MCF7 [34] = experiment: Induction of apoptosis in human MCF7 cells assessed as early apoptotic cells at 5 uM after 6 hrs by Annexin V-FITC/propidium iodide staining based flow cytometry (reference value: 0.88%); type: functional; in short: as §2
MCF7 [35] = experiment: Induction of apoptosis in human MCF7 cells assessed as late apoptotic cells at 10 uM after 6 hrs by Annexin V-FITC/propidium iodide staining based flow cytometry (reference value: 0.0%); type: functional; in short: as §2
A549 [36] = experiment: Induction of apoptosis in human A549 cells by acridine orange/ethidium bromide staining-based fluorescence microscopic analysis; type: functional, cell-based; in short: as §3
MCF7 [37] = experiment: Induction of apoptosis in human MCF7 cells assessed as increase in early apoptotic cells after 6 hrs by Annexin V-FITC/propidium iodide staining based flow cytometry; type: functional, cell-based; in short: as §2
A549 [38] = experiment: Antiproliferative activity against human A549 cells after 48 hrs by MTT assay; type: functional, cell-based; in short: as §4
MCF7 [39] = experiment: Induction of apoptosis in human MCF7 cells assessed as late apoptotic cells at 5 uM after 6 hrs by Annexin V-FITC/propidium iodide staining based flow cytometry (reference value: 0.0%); type: functional; in short: as §2
MCF7 [40] = experiment: Induction of apoptosis in human MCF7 cells assessed as early apoptotic cells at 20 uM after 6 hrs by Annexin V-FITC/propidium iodide staining based flow cytometry (reference value: 0.88%); type: functional; in short: as §2
MCF7 [41] = experiment: Induction of apoptosis in human MCF7 cells assessed as cell shrinkage after 24 hrs by brightfield inverted light microscopic analysis; type: functional, cell-based
A549 [42] = experiment: Induction of apoptosis in human A549 cells assessed as increase in early apoptotic cells after 6 hrs by Annexin V-FITC/propidium iodide staining based flow cytometry; type: functional, cell-based; in short: as §2

O=C1Nc2ccccc2[C@]12N[C@H](c1ccccc1)[C@H](c1cccs1)[C@@]21CCc2c([nH]c3ccc(Cl)cc23)C1=O
Activity (A549 [1]): Active | Activity (MCF7 [2]): 1.12% | viability at 10 µM (A549 [3]): 72.2% | Activity (A549 [4]): Dose-dependent effect | Activity (A549 [5]): 17.35% | viability at 20 µM (A549 [6]): 37.3% | viability at 20 µM (MCF7 [7]): 35.1% | Activity (A549 [8]): 28.95% | Activity (A549 [9]): 32.15% | Activity (MCF7 [10]): 23.3% | viability at 5 µM (MCF7 [11]): 82.5% | viability at 10 µM (MCF7 [12]): 62.9% | Activity (A549 [13]): 1.85% | Activity (A549 [14]): 28.7% | Activity (MCF7 [15]): Active | Activity (MCF7 [16]): Active | Activity (MCF7 [17]): Dose-dependent effect | IC50 (MCF7 [17]; MCF7, 48 h): 13 µM | Activity (A549 [18]): 2.81% | Activity (MCF7 [19]): 0.98% | Activity (MCF7 [20]): Active | viability at 5 µM (A549 [21]): 63.2% | Activity (MCF7 [22]): 30.2% | Activity (MCF7 [23]): 1.81% | Activity (A549 [24]): 1.15% | Activity (MCF7 [25]): Active | Activity (MCF7 [26]): Dose-dependent effect | Activity (MCF7 [27]): Dose-dependent effect | Activity (MCF7 [28]): Dose-dependent effect | Activity (A549 [29]): Dose-dependent effect | Activity (A549 [30]): 6.7% | Activity (A549 [31]): 7.65% | Activity (A549 [32]): Dose-dependent effect | Activity (A549 [33]): Dose-dependent effect | Activity (MCF7 [34]): 8.19% | Activity (MCF7 [35]): 12.82% | Activity (A549 [36]): Active | Activity (MCF7 [37]): Dose-dependent effect | Activity (A549 [38]): Dose-dependent effect | IC50 (A549 [38]; A549, 48 h): 14 µM | Activity (MCF7 [39]): 7.55% | Activity (MCF7 [40]): 33.56% | Activity (MCF7 [41]): Dose-dependent effect | Activity (A549 [42]): Dose-dependent effect
